From PubChem BioAssay
Sampled rows, rich in hits. Any-hit rate of the full collection: about 2.1%.
GSK3A inh = blockers of GSK3A enzyme activity – biochemical, luminescence, cell-free homogeneous, HTS, primary screen; Glycogen synthase kinase-3 alpha (Homo sapiens), P49840; GSK-3 alpha kinase, ADP-Glo luminescence, 60 min; inhibition, % at 10 µM; 320,000 tested, 0.1% active;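 active means more than half of replicates show inhibition above 20%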;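 further: GST-tagged GSK-3 alpha with peptide substrate and 25 µM ATP; 0% = DMSO neutral wells and 100% = GW8510 positive control wells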
MEKK2 WT-MEK5 = modulators of MEK5 binding to wildtype MEKK2, primary screen, biochemical, multiplex bead flow cytometry, Alexa488-MEK5. Alexa488-MEK5 binding to MEKK2 WT; actives lie on both sides. binding response (% of control), % at 10 µM. 290,000 tested, 1.1% active. AID 1531, 2009; in the data active means binding response below about 67% or above about 130%
GSK3B inh = human GSK3beta kinase inhibitors, primary screen, biochemical, cell-free homogeneous, HTS; GST-GSK3beta kinase, ADP-Glo luminescence, 60 min; hits give low values; activity score (negative = inhibition), % at 10 µM; 300,000 tested, 0.038% active; Glycogen synthase kinase-3 beta (Homo sapiens), P49841; AID 2097, 2009;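 active means more than half of replicate wells score below -50%, meaning over 50% inhibition versus plate controls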;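 further: 0% = median DMSO wells and -100% = median GW8510 positive control wells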
Target sequence (P49841 whole entry, looked up): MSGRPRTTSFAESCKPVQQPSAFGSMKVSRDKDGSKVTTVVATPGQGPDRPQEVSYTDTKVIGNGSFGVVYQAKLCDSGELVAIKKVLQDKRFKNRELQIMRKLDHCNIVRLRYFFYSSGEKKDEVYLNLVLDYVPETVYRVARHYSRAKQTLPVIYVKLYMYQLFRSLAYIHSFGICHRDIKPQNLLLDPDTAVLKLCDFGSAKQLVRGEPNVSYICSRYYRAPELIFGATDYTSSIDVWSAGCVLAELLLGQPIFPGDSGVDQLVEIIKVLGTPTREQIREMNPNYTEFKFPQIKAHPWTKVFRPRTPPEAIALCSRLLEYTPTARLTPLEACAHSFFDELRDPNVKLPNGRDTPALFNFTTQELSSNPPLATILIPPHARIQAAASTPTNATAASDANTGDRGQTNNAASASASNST
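test system = GST-tagged human GSK3beta kinase, cell-free | reagent = 25 µM ATP with peptide substrate | dosing = one dose of 10 µM per compound | schedule = 60 min reaction, RT | detection = luminescent ADP-Glo measurement of ADP formed | control set = DMSO neutral wells and GW8510 at 20 µM as positive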
MEKK3 PB1 HTS = modulators of MEKK3-MEK5 PB1 binding, primary screen, biochemical, wildtype MEKK3, multiplex bead flow cytometry, Alexa488-MEK5 | Mitogen-activated protein kinase kinase kinase 3 (Homo sapiens), Q99759 | bead-based flow cytometry, Alexa488-MEK5 binding to MEKK3; actives lie on both sides; 0 = blocked by unlabeled MEK5, 100 = vehicle | binding response (% of control), % at 10 µM | 290,000 tested, 1.4% active | AID 1529, 2009;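 active means binding response more than 3 SD above or below the average of its plate-row segment, actives on both sides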;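 further: Alexa488 bead fluorescence after subtracting the streptavidin-only scavenger bead signal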
MEKK2 mut-MEK5 = MEK5 binding signal on mutant MEKK2 PB1, primary screen, biochemical, multiplex bead flow cytometry, Alexa488-MEK5 | Alexa488-MEK5 binding to MEKK2 mutant | percent response, % at 10 µM | 290,000 tested, 0.35% active; in the data active means percent response above about 24%, passing the limit was not always enough
STK33 kinase inh = inhibitors of purified STK33 kinase, primary screen, biochemical, ADP-Glo luminescence, homogeneous, cell-free | Serine/threonine-protein kinase 33 (Homo sapiens), Q9BYT3 | MBP phosphorylation | inhibition, % at 10 µM | 320,000 tested, 0.073% active | AID 2661, 2010;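 active means inhibition at or above 25%, using the most active replicate where run in duplicate; inactive means inhibition below 25%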
MEKK2wt confirm = modulators of MEK5 binding to wildtype MEKK2, confirmation, biochemical, single concentration, multiplex bead flow cytometry; Alexa488-MEK5 binding to MEKK2 WT; actives lie on both sides; binding response (% of control), % at 10 µM; 5,900 tested, 2.4% active; shares compounds with MEKK3 PB1 HTS; in the data active means binding response below about 16% or above about 210%; inactive means in between
MEKK2mut-MEK5 = mutant MEKK2 PB1-MEK5 binding signal retest – biochemical, single concentration, multiplex bead flow cytometry, confirmation; shares compounds with MEKK3 PB1 HTS; Alexa488-MEK5 binding to MEKK2 mutant; percent response, % at 10 µM; 5,900 tested, 2% active; AID 1893, 2009; in the data active means percent response mostly above about 71%, no sharp cut-off; inactive means mostly below about 38%;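 further: higher means compound restores mutant binding toward wildtype level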
MEKK3-MEK5 inh = MEKK3 wild-type PB1 binding to MEK5, inhibitors, confirmation, biochemical, bead multiplex flow cytometry, single concentration, wildtype | shares compounds with MEKK3 PB1 HTS | binding response (% of control), % at 10 µM | 5,900 tested, 1.8% active | Alexa488-MEK5 binding to MEKK3; hits give low values | AID 1894, 2009;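 active means binding response below 72% of control, or above a set upper limit, though filed actives all read lower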;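 further: 100% = DMSO only wells and 0% = binding blocked by excess unlabeled MEK5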
* = called active by the depositor; [ ] = remark or other dose.

`O=C(Cc1c[nH]c2ccccc12)N1CCc2ccccc21` gave GSK3A inh 0, MEKK2 WT-MEK5 1.0*[inhibitor], GSK3B inh 0, MEKK3 PB1 HTS 2.0*[inhibitor], MEKK2 mut-MEK5 -42, STK33 kinase inh 0, MEKK2wt confirm 100, MEKK2mut-MEK5 -3 and MEKK3-MEK5 inh 105.
`CCC(c1nnnn1CCOC)N1CCN(Cc2ccccc2OC)CC1` (stereo not given) gave GSK3A inh -1, MEKK2 WT-MEK5 110, GSK3B inh -1, MEKK3 PB1 HTS 117, MEKK2 mut-MEK5 25*, STK33 kinase inh -2, MEKK2wt confirm 111, MEKK2mut-MEK5 5 and MEKK3-MEK5 inh 104.
`COC(=O)c1[nH]c2cc(OC)c(OC)cc2c1NC(=O)CN1C[C@H]2C[C@@H](C1)c1cccc(=O)n1C2` gave GSK3A inh -1 and STK33 kinase inh 1.
Screening CNC(=O)c1oc(-c2ccc(Cl)cc2)nc1C returned GSK3A inh 3, MEKK2 WT-MEK5 102, GSK3B inh -4, MEKK3 PB1 HTS 99 and MEKK2 mut-MEK5 1.
C=CCSC1=C(C#N)C(c2ccccc2OC)CC(=O)N1 (stereo not given) was read as GSK3A inh -1, MEKK2 WT-MEK5 106, GSK3B inh 1, MEKK3 PB1 HTS 110, MEKK2 mut-MEK5 7 and STK33 kinase inh -3.
`CCOC(=O)C(CCCOc1ccccc1)C(=O)OCC` gave GSK3A inh -2, MEKK2 WT-MEK5 65, GSK3B inh 2, MEKK3 PB1 HTS 43*[inhibitor], MEKK2 mut-MEK5 -35, STK33 kinase inh 0, MEKK2wt confirm 96, MEKK2mut-MEK5 -5 and MEKK3-MEK5 inh 101.
`CCc1nnc(N2C(=O)c3ccccc3C2(O)c2ccccc2)s1` (stereo not given) gave GSK3A inh -1, MEKK2 WT-MEK5 98, GSK3B inh 2, MEKK3 PB1 HTS 100, MEKK2 mut-MEK5 -3 and STK33 kinase inh -2.
For Cc1ccc2nc(-c3ccc(NC(=O)CN4CCN(c5ccccn5)CC4)cc3)sc2c1 the results were GSK3A inh -1, MEKK2 WT-MEK5 121, GSK3B inh 2, MEKK3 PB1 HTS 130*, MEKK2 mut-MEK5 27, STK33 kinase inh -2, MEKK2wt confirm 96, MEKK2mut-MEK5 -2 and MEKK3-MEK5 inh 103.
For COc1ccccc1NC(=O)c1cc(C(=O)Nc2ccccc2OC)cc([N+](=O)[O-])c1 the results were GSK3A inh 1, MEKK2 WT-MEK5 104, GSK3B inh -1, MEKK3 PB1 HTS 103, MEKK2 mut-MEK5 8 and STK33 kinase inh 0.
Screening CCOCCCn1c(=S)[nH]c2cc(C(=O)N3CCN(C)CC3)ccc2c1=O returned GSK3A inh -1, MEKK2 WT-MEK5 80, GSK3B inh 1, MEKK3 PB1 HTS 70*[inhibitor], MEKK2 mut-MEK5 -14, STK33 kinase inh -1, MEKK2wt confirm 93, MEKK2mut-MEK5 -11 and MEKK3-MEK5 inh 95.
Cc1sc2nc(C(C)C)nc(SCC(=O)NCc3ccco3)c2c1C was read as GSK3A inh 0, MEKK2 WT-MEK5 -6.0*[inhibitor], GSK3B inh 3, MEKK3 PB1 HTS -1.0*[inhibitor], MEKK2 mut-MEK5 -40, STK33 kinase inh 0, MEKK2wt confirm 100, MEKK2mut-MEK5 2 and MEKK3-MEK5 inh 104.
CC(C)CCNCC(O)CON=C1c2ccccc2-c2ccccc21 (stereo not given) was read as GSK3A inh 3, MEKK2 WT-MEK5 161*, GSK3B inh -1, MEKK3 PB1 HTS 98, MEKK2 mut-MEK5 2, MEKK2wt confirm 144, MEKK2mut-MEK5 21 and MEKK3-MEK5 inh 104.
For Clc1ccccc1-c1nc2ccccc2c2nc3ccccc3n12 the results were GSK3A inh -1, MEKK2 WT-MEK5 103, GSK3B inh 1, MEKK3 PB1 HTS 134*, MEKK2 mut-MEK5 0, STK33 kinase inh 1, MEKK2wt confirm 96, MEKK2mut-MEK5 -7 and MEKK3-MEK5 inh 95.
Screening C=CC[C@@H](CC(=O)N[C@H](CO)Cc1ccccc1)C(=O)NC[C@@H](OC(=O)[C@@H](CC=C)Cc1ccc(F)cc1)c1ccccc1 returned GSK3A inh 0 and STK33 kinase inh -1.
`O=C(CSc1ccc(Br)cc1)NC1CCCCCC1` gave GSK3A inh 4 and STK33 kinase inh -1.
`COc1ccc(N2CC(C(=O)NC3CCCCC3)CC2=O)cc1` (stereo not given) gave GSK3A inh 0, MEKK2 WT-MEK5 100, GSK3B inh 0, MEKK3 PB1 HTS 101, MEKK2 mut-MEK5 -3 and STK33 kinase inh -1.
For S=C(Nc1cccnc1)Nc1cccc2cnccc12 the results were GSK3A inh 59*, MEKK2 WT-MEK5 95, GSK3B inh -3, MEKK3 PB1 HTS 92, MEKK2 mut-MEK5 -4 and STK33 kinase inh 27*.
`COc1ccc(CCNC(=O)C2CCC(=O)N2S(=O)(=O)c2ccc(C)cc2)cc1` (stereo not given) gave GSK3A inh -4, MEKK2 WT-MEK5 105, GSK3B inh 4, MEKK3 PB1 HTS 105, MEKK2 mut-MEK5 1 and STK33 kinase inh 0.
Screening COc1ccc(CNCCC(c2ccc(F)cc2)c2ccc(OC(C)C)cc2)cc1OC (stereo not given) returned GSK3A inh -2, MEKK2 WT-MEK5 82, GSK3B inh -1, MEKK3 PB1 HTS 71, MEKK2 mut-MEK5 -5 and STK33 kinase inh -2.
For O=C(c1ccc(S(=O)(=O)c2cccc(Cl)c2)c([N+](=O)[O-])c1)N1CCN(c2ccccn2)CC1 the results were GSK3A inh -3, MEKK2 WT-MEK5 97, GSK3B inh -2, MEKK3 PB1 HTS 99, MEKK2 mut-MEK5 -1 and STK33 kinase inh -2.
